# Screening results from PubChem BioAssay.
# Compounds with a hit are over-represented: about 1.9% of the library has one in this group of screens.
# MBD2 DNA inh = MBD2-methylated oligo binding inhibition; Q9UBB5; TR-FRET, MBD2 binding to methylated oligonucleotide; inhibition, % at 4.4 µM; hit rate 0.31% among 370,000; in the data active means inhibition above about 13%
# UHRF1 binding = UHRF1 methyl-DNA binding inhibition. UHRF1 binding to methylated oligo, TR-FRET. inhibition, % at 4.4 µM. hit rate 0.75% among 370,000. AID 687016; in the data active means inhibition above about 21%;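 further: UHRF1 SRA domain binding a hemimethylated CpG hairpin DNA probe; 0% = median of test compound wells and 100% = reference inhibitor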
# DDE Tn7 FP inh = inhibitors of Tn7 peptide binding to human fibrin DD(E); FP displacement of FITC-Tn7 peptide from fibrin DD(E); 0% = median of compound wells per plate; inhibition, % at 8.3 µM; P02675; AID 720508; hit rate 0.13% among 370,000;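 active means inhibition above the mean of compounds falling within the control limits plus 3 SD of them, cut at about 14% in these data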;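 further: 0% = plate median of compound wells and 100% = 10 µM Aha-Tn7 peptide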
#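 Test system – human fibrin DD(E) · Times – 10 min preincubation, 3 h with tracer, room temperature · Detection – fluorescence polarization of the labelled Tn7 tracer · Measure – percent inhibition normalized to high-control wells · Benchmarks – high control wells with 10 µM unlabelled Aha-Tn7 peptide (full inhibition) · Repeats – singlicate testing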
# Tn6 DDE FP = disrupts Tn6 cyclic peptide binding to fibrin D-Dimer-E complex. hit rate 0.21% among 370,000. inhibition, % at 8.3 µM. P02675. Fibrin DD(E) TRITC-Tn6 fluorescence polarization displacement. AID 720509;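 active means inhibition above a per-campaign cutoff: mean of compounds within control limits plus 3 SD, cut at about 15% in these data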;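 further: 0% = median of all compound wells on the plate and 100% = blocking peptide control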
# TDP2 absorb = TDP2 (human) inhibition, absorbance primary screen | recombinant TDP2, T5PNP hydrolysis, p-nitrophenol absorbance 415 nm | inhibition, % at 12.8 µM | hit rate 0.34% among 370,000;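 active means inhibition above the mean of all tested compounds plus 3 SD, set per campaign, cut at about 25% in these data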;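 further: 0% = DMSO with enzyme and 100% = buffer with substrate but no TDP2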
# Target sequence (O95551 whole entry, looked up): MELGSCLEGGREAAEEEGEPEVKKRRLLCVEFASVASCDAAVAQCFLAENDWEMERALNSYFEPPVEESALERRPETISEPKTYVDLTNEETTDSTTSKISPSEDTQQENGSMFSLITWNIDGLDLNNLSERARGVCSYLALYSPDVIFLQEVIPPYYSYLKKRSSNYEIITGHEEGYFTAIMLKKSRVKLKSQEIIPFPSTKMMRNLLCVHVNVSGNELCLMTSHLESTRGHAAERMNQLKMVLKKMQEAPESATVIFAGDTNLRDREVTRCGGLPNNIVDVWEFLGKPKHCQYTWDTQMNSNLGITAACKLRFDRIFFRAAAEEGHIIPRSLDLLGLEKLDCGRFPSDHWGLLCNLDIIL
#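 Evaluation: % inhibition relative to enzyme-containing and enzyme-free wells. Material: recombinant human TDP2. Benchmarks: enzyme-free and DMSO wells. Timing: enzyme reaction with compound for 2 h at 37 °C. Compound dosing: 12.8 µM only. Measured by: p-Nitrophenol epi absorbance. Reagent: T5PNP substrate at 5 mM, a TopII-DNA adduct mimic. Replication: single well per compound.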
# LEDGF integ inh = blocks HIV-1 LEDGF/p75-dependent DNA integration. TR-FRET IN-LEDGF/p75 DNA integration, Eu/Cy5. inhibition, % at 3.7 µM. AID 743269. hit rate 0.64% among 370,000;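 active means inhibition above the screen-wide mean plus 3 SD, cut at about 13% in these data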;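 further: signal is the Cy5 over europium emission ratio at 671 and 618 nm; 0% = plate median of compound wells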
# IN multimer act = activates HIV-1 integrase multimerization in LEDGF counter-screen. TR-FRET HIV-1 integrase multimerization, biochemical. activation, % at 7.7 µM. hit rate 17% among 2,000. shares compounds with LEDGF integ inh; in the data active means activation above about 8.9%
# TR-FRET interf = optically interferes with TR-FRET readout in LEDGF counter-screen | shares compounds with LEDGF integ inh | TR-FRET optical interference counterscreen, HIV-1 IN multimerization | inhibition, % at 7.7 µM | 2,000 tested, under 10 active | AID 1053135;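 active means inhibition above the mean over all tested compounds plus 3 SD, which no compound reached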;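 further: 0% = integrase with antibodies and DMSO and 100% = antibodies without integrase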
# LEDGF integ conf = LEDGF/p75-dependent HIV-1 integration inhibition, confirmation. shares compounds with LEDGF integ inh. TR-FRET LEDGF/p75-dependent HIV-1 integration, biochemical. inhibition, % at 3.7 µM. hit rate 36% among 2,000. AID 1053136; in the data active means inhibition above about 14%
# * hit, by the source's call; / = not tested or not shown.
SMILES,MBD2 DNA inh,UHRF1 binding,DDE Tn7 FP inh,Tn6 DDE FP,TDP2 absorb,LEDGF integ inh,IN multimer act,TR-FRET interf,LEDGF integ conf
CCOC(=O)N[C@H](C(=O)N1CCC[C@H]1C(=O)NC1CCCC1)c1ccccc1,-5,0,-3,-3,1,5,/,/,/
O=S1(=O)c2ccc(N3CCSCC3)cc2Oc2ccccc2CN1Cc1cn(Cc2ccccc2C(F)(F)F)nn1,-6,-5,0,-1,-3,-1,/,/,/
COc1cc(C(=O)Nc2nc(C)cc(C)n2)cc(OC)c1OC,0,1,-3,-7,7,59*,0,0,-6
O=C1/C(=C\c2ccco2)SC(=S)N1C1CCS(=O)(=O)C1 (centres undefined),13,54*,0,1,13,40*,6,-31,48*
Cc1ccccc1NC(=O)C1c2cccc[n+]2CC(=O)N1Cc1ccc2c(c1)OCO2 (centres undefined),-7,-2,-2,-1,5,2,/,/,/
N=c1c(C(=O)NCCc2ccccc2)cc2c(=O)n3ccccc3nc2n1Cc1ccco1,-2,-4,-9,-6,-11,17*,2,-8,11
Cc1ccccc1C(=O)N[C@@H](Cc1cccnc1)C(=O)N1CCC[C@H]1C(=O)NC1CCCC1,3,-1,3,2,-5,-3,/,/,/
Brc1ccc(C2=Nc3cccc4cccc(c34)N2)o1,6,0,8,-11,-7,42*,-1,4,5
Cc1cc2cc(CNC(=O)CCC(=O)O)ccc2n1C,-4,-1,-5,9,-14,1,/,/,/
COCc1cc(N2CCCC2)nc(-c2ccccc2)n1,-5,-1,2,4,4,0,/,/,/
O=C(c1ccc(=O)oc1)N1CCOCC1,4,43*,1,2,9,29*,6,-29,58*
O=[N+]([O-])c1ccc2nc(-c3ccncc3)[nH]c2c1,-6,-7,2,-5,10,46*,-1,3,4
COc1cccc(NC(=S)NCc2ccc3c(c2)cc(C)n3C)c1,-11,-7,6,10,4,5,/,/,/
CCOC(=O)C1CCCN(C(=O)c2cc(-c3ccncc3)nc3ccccc23)C1 (centres undefined),-1,1,5,1,-2,3,/,/,/
COc1cc(C(C(=O)NCC2CCCO2)N(C(=O)Cn2nnc3ccccc32)c2ccc(OC)c(OC)c2)ccc1O (centres undefined),9,-1,0,-2,9,42*,1,-5,3
S=c1[nH]nc(-c2ccco2)n1/N=C/C=C/c1ccco1,11,26*,5,7,-2,21*,16*,-80,74*
CCn1c(NC(=O)/C=C/c2ccc(F)cc2)nc2ccccc21,4,-2,1,1,9,16*,0,-2,11
COc1ccccc1C(=O)C1CCCN(C(=O)c2cccnc2SC)C1 (centres undefined),2,1,0,-1,-4,4,/,/,/
O=C1CCCC2=C1C(c1ccccc1)NC(=S)N2 (centres undefined),-5,-2,5,2,-7,0,/,/,/
C(=C\c1ccc2nncn2c1)/c1ccccc1,1,-3,-2,-3,3,14*,-4,15,13
Cc1ccc(NCc2nnc(SCC(=O)Nc3cc(C)on3)n2C)cc1,6,2,1,-2,-6,-3,/,/,/
